# In ChEMBL document CHEMBL1130238, “Synthesis and biological activity of a series of potent fluoromethyl ketone inhibitors of recombinant human calpain I” (J Med Chem, 1997):
# pIC50: −log10 of the molar value. Starred links: 1 amine or outer side, 2 acyl side, 3 side chain; linkers in the order of their positions; H or OH if unused. Non-standard residues stand in square brackets, D forms with d. Residues, ends and D or L forms follow the SMILES beside them. ξ: configuration not given here. *: point of attachment. Hydrocinnamoyl = O=C(CCc1ccccc1)*; ξF = NC(Cc1ccccc1)C(=O)O; Cbz = O=C(OCc1ccccc1)*; Boc = CC(C)(C)OC(=O)*; ξL = CC(C)CC(N)C(=O)O; CO = O=C([*:1])[*:2]; NHBn = c1ccc(CN*)cc1; ξAbu = CCC(N)C(=O)O; ξS = NC(CO)C(=O)O; CH2F = FC*
# Assays:
# [1] = target: Cathepsin B (Homo sapiens) (UniProt P07858); experiment: Compound was tested for inhibitory against cathepsin B
# How it was run: (§1)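 Rates of enzyme inactivation for cathepsins B and L were measured using Cbz-Phe-Arg-AMC as the fluorogenic substrate, under previously published assay conditions.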
# [2] = target: T1, Calpain-1 catalytic subunit (Homo sapiens) (UniProt P07384); experiment: Inhibition of Calpain-I receptor
# T1 sequence (whole entry): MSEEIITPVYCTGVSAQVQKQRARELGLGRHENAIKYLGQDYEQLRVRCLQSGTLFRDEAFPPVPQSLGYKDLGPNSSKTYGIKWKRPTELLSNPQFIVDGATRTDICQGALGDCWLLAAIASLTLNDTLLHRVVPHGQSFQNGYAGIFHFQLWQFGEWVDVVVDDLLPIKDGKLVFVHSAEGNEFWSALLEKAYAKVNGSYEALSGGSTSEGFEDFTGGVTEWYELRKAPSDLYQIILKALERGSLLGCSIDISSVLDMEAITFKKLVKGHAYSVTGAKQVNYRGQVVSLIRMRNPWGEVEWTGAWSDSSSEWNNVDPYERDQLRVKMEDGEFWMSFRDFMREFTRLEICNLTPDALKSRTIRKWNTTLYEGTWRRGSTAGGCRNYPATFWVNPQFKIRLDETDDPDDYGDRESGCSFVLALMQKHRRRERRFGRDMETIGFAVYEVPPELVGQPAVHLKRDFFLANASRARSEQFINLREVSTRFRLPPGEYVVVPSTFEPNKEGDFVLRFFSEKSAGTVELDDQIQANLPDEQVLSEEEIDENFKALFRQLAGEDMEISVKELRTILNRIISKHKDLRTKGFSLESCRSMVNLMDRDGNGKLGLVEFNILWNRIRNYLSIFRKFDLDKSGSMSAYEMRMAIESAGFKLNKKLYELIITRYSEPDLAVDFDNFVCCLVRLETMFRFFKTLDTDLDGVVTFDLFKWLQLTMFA
# [3] = target: Procathepsin L (Homo sapiens) (UniProt P07711); experiment: Compound was tested for inhibitory against cathepsin L.; how it was run: as §1
# Sequence of Procathepsin L (Homo sapiens) (P07711 114-333 limits assumed): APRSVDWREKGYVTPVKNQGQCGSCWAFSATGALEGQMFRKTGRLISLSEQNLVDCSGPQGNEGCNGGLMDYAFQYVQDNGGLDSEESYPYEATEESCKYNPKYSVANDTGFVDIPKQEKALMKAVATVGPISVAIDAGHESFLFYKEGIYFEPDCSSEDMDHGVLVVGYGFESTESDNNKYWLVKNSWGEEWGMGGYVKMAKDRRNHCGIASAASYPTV
# MOLT-4 [4] = experiment: Inhibitory activity against MOH-4 cells(Human Leukemia T- cells) using intact cell assay method.; type: functional, cell-based
# How it was run: (§2)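 Molt-4 cells (2×10^7/mL in HEPES-buffered saline, pH 7.2–7.5) were preincubated with inhibitor for 10 min at 37 °C, then challenged for 30 min at 37 °C by adding medium containing inhibitor, 10 mM Ca2+ and 40 μM ionomycin. Lysates were immunoblotted for calpain I-mediated spectrin breakdown products. Percent inhibition came from densitometry against no-inhibitor samples; IC50 by nonlinear regression.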
# [5] = target: Cathepsin B (Homo sapiens) (UniProt P07858); experiment: Compound was tested for inhibitory against Cathepsin B; how it was run: as §1
# [6] = target: Procathepsin L (Homo sapiens) (UniProt P07711); experiment: Compound was tested for inhibitory against cathepsin L; how it was run: as §1
# [7] = target: Procathepsin L (Homo sapiens) (UniProt P07711); experiment: Compound was tested for inhibitory activity against cathepsin L; how it was run: as §1
# [8] = target: Cathepsin B (Homo sapiens) (UniProt P07858); experiment: Compound was tested for inhibitory activity against cathepsin B
# How it was run: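 Rate of inactivation of cathepsin B, with Cbz-Phe-Arg-AMC as substrate.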
# [9] = target: T1, Calpain-1 catalytic subunit (Homo sapiens); experiment: Compound was tested for inhibitory uM
# [10] = target: Cathepsin B (Homo sapiens) (UniProt P07858); experiment: Compound was tested for inhibitory activities against cathepsin B; how it was run: as §1
# MOLT-4 [11] = experiment: Inhibitory activity against […] cells(Human Leukemia T- cells) using intact cell assay method, at 10 uM; type: functional; how it was run: as §2
K [1] [M⁻¹ s⁻¹],K [2] [M⁻¹ s⁻¹],pIC50 (MOLT-4 [4]),K [6] [M⁻¹ s⁻¹],SMILES,further results
100,67200,5.00,–,CC(C)C[C@H](NS(=O)(=O)N1CCOCC1)C(=O)NC(Cc1ccccc1)C(=O)CF (stereo partly specified),K [3]: 3200 M⁻¹ s⁻¹
–,–,6.70,48400,CC(C)C[C@H](NC(=O)N1CCc2ccccc2C1)C(=O)NC(Cc1ccccc1)C(=O)CF (stereo partly specified),K [5]: 7500 M⁻¹ s⁻¹
9000,100000,5.89,–,CC(C)C[C@H](NC(=O)OCc1ccccc1)C(=O)NC(COC1CCCCO1)C(=O)CF (stereo partly specified),K [7]: 22600 M⁻¹ s⁻¹
–,4700,–,–,CC(C)C[C@H](NC(=O)[C@H]1O[C@@H]1C(=O)O)C(=O)NCCCCN=C(N)N,–
–,–,–,110000,CC(NC(=O)[C@H](Cc1ccccc1)NC(=O)OCc1ccccc1)C(=O)CF (stereo partly specified),K [8]: 21000 M⁻¹ s⁻¹; K [9]: No significant inhibition
–,68600,–,100,CC(C)C[C@H](NC(=O)OC(C)(C)C)C(=O)NC(Cc1ccccc1)C(=O)CF (stereo partly drawn) (Boc-Leu-[ξF]-CH2F),K [10]: 150 M⁻¹ s⁻¹; inhibition at 10 µM (MOLT-4 [11]): 42%
24500,24200,–,64000,CCC(NC(=O)[C@H](CC(C)C)NC(=O)OCc1ccccc1)C(=O)CF (stereo partly drawn) (Cbz-Leu-[ξAbu]-CH2F),–
300,136000,6.70,5000,CC(C)C[C@H](NC(=O)OCc1ccccc1)C(=O)NC(Cc1ccccc1)C(=O)CF (stereo partly drawn) (Cbz-Leu-[ξF]-CH2F),–
16300,21000,–,31000,CC(C)C[C@H](NC(=O)OCc1ccccc1)C(=O)NC(CO)C(=O)CF (stereo partly drawn) (Cbz-Leu-[ξS]-CH2F),–
360,35000,–,21500,CC(C)[C@H](NC(=O)OCc1ccccc1)C(=O)NC(Cc1ccccc1)C(=O)CF (stereo partly drawn) (Cbz-Val-[ξF]-CH2F),–
4600,290000,7.00,256000,CC(C)CC(NC(=O)OCc1ccccc1)C(=O)N[C@@H](CC(C)C)C(=O)NC(Cc1ccccc1)C(=O)CF (stereo partly specified) (Cbz-[ξL]-Leu-[ξF]-CH2F),–
25,8000,–,250,CC(C)C[C@H](N)C(=O)N[C@@H](Cc1ccccc1)C(=O)CF (H-Leu-Phe-CH2F),–
600,26600,–,800,CC(C)C[C@H](NC(=O)CCc1ccccc1)C(=O)NC(Cc1ccccc1)C(=O)CF (stereo partly specified) (Hydrocinnamoyl-Leu-[ξF]-CH2F),–
–,67000,6.10,–,CC(C)C[C@H](NC(=O)NCc1ccccc1)C(=O)NC(Cc1ccccc1)C(=O)CF (stereo partly specified) ({NHBn-CO}-Leu-[ξF]-CH2F),K [5]: 275 M⁻¹ s⁻¹; K [7]: 9400 M⁻¹ s⁻¹
